Legend:
Rattus norvegicus [1] = test: Unbound Cmax in Wistar Han IGS rat at 10 mg/kg, po qd administered for 14 days; format: ADME, organism-based; conditions: in vivo, 336 h
Outline: (§1)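 Wistar Han rats were dosed orally once daily for 14 days (exploratory, 5/sex/dose) or 1 month (toxicity, 10/sex/dose). Toxicokinetic satellite animals (3–4/sex/dose) were used, and steady-state systemic exposure is given as the mean of male and female values combined.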

Rattus norvegicus [2] = test: Unbound Cmax in Wistar Han IGS rat at 100 mg/kg, po qd administered for 14 days; format: ADME, organism-based; conditions: in vivo, 336 h; outline: as §1
Canis familiaris [3] = test: Unbound Cmax in beagle dog at 2 mg/kg, po qd administered for 1 month; format: ADME, organism-based, Canis lupus familiaris; conditions: in vivo
Outline: (§2)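 Beagle dogs were dosed orally once daily in a 14-day exploratory study or 1-month toxicity studies. Steady-state systemic exposure over the 24 h dosing interval is reported as the mean of male and female values combined.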

CYP3A4 = CYP3A4 (Homo sapiens, UniProt P08684); test: Drug metabolism in human liver microsomes assessed as CYP3A4-mediated oxidative metabolism by measuring clearance rate; format: ADME; conditions: liver microsomes, read-out: CLH
Chain of CYP3A4 (P08684 whole entry): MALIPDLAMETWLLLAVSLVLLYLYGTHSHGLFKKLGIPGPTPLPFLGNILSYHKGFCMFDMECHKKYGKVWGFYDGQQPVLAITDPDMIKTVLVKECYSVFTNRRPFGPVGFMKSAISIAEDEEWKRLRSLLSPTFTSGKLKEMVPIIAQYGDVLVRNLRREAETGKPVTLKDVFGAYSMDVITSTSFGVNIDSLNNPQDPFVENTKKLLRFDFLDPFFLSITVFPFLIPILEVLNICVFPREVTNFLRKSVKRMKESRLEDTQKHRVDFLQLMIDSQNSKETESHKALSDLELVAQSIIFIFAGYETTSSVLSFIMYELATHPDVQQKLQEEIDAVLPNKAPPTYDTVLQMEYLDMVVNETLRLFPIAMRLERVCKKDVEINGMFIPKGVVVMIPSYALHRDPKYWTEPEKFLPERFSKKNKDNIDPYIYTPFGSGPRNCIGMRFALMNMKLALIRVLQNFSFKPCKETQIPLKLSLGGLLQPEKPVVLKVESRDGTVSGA

Rattus norvegicus [4] = test: Unbound AUC in Wistar Han IGS rat at 60 mg/kg, po qd administered for 1 month; format: ADME, organism-based; conditions: in vivo; outline: as §1
UGT = test: Drug metabolism in human liver microsomes assessed as UGT-mediated glucuronidation by measuring clearance rate; format: ADME; conditions: liver microsomes, read-out: CLH
Canis familiaris [5] = test: Unbound Cmax in telemetered beagle dog at 75 mg/kg administered via oral gavage measured over 24 hrs; format: ADME, organism-based, Canis lupus familiaris; conditions: in vivo
Outline: (§3)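 Telemetered Beagle dogs given oral doses, with blood pressure and heart rate monitored after dosing alongside plasma exposure.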

Rattus norvegicus [6] = test: Unbound Cmax in Wistar Han IGS rat at 30 mg/kg, po qd administered for 1 month; format: ADME, organism-based; conditions: in vivo; outline: as §1
Canis familiaris [7] = test: In vivo inhibition of DGAT2 in beagle dog assessed as coverage of in vitro IC50 for dog DGAT2 at 10 mg/kg, po qd administered for 1 month; format: functional, Canis lupus familiaris; design: scale not given: the % may be the effect or the level left
Outline: (§4)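 Beagle dogs, once-daily oral dosing for 14 days or 1 month; systemic exposure with sexes combined; coverage is the average % above dog DGAT2 IC50 at steady state over the 24 h dosing interval.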

Rattus norvegicus [8] = test: In vivo inhibition of DGAT2 in Wistar Han IGS rat assessed as coverage of in vitro IC50 for rat DGAT2 at 300 mg/kg, po qd administered for 1 month; format: functional; design: scale not given: the % may be the effect or the level left
Outline: (§5)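 Wistar Han rats, once-daily oral dosing for 14 days (exploratory, 5/sex/dose) or 1 month (10/sex/dose); toxicokinetics in 3–4/sex/dose with sexes combined; coverage is the average % above rat DGAT2 IC50 at steady state over the 24 h dosing interval.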

Rattus norvegicus [9] = test: Toxicity in Wistar Han IGS rat assessed as gastric smooth muscle degeneration at 500 mg/kg, po qd administered for 14 days; format: organism-based; conditions: in vivo, 336 h
Outline: (§6)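 Wistar Han rats, daily oral dosing for 14 days (5/sex/dose) or 1 month (10/sex/dose); microscopic findings reported as incidence by sex, plus organ weights.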

Canis familiaris [10] = test: Unbound Cmax in telemetered beagle dog at 25 mg/kg administered via oral gavage measured over 24 hrs; format: ADME, organism-based, Canis lupus familiaris; conditions: in vivo; outline: as §3
Canis familiaris [11] = test: Unbound Cmax in beagle dog at 10 mg/kg, po qd administered for 1 month; format: ADME, organism-based, Canis lupus familiaris; conditions: in vivo; outline: as §2
Canis familiaris [12] = test: Toxicity in telemetered beagle dog assessed as emesis at 20 mg/kg, iv administered as single bolus dose over 2 mins; format: organism-based, Canis lupus familiaris; conditions: in vivo
Rattus norvegicus [13] = test: In vivo inhibition of DGAT2 in Wistar Han IGS rat assessed as coverage of in vitro IC50 for rat DGAT2 at 100 mg/kg, po qd administered for 14 days; format: functional; design: scale not given: the % may be the effect or the level left; outline: as §5
Canis familiaris [14] = test: Unbound AUC in beagle dog at 50 mg/kg, po qd administered for 1 month; format: ADME, organism-based, Canis lupus familiaris; conditions: in vivo; outline: as §2
Canis familiaris [15] = test: Unbound Cmax in beagle dog at 5 mg/kg, po qd administered for 1 month; format: ADME, organism-based, Canis lupus familiaris; conditions: in vivo
Outline: (§7)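 One-month dog toxicity study with once-daily oral dosing. Toxicity groups were 2/sex/dose, and unbound peak exposure was taken from toxicokinetic sampling.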

Canis familiaris [16] = test: Toxicity in beagle dog assessed as prolongation of QTc interval at 100 to 150 mg/kg, po qd administered for 25 days; format: organism-based, Canis lupus familiaris; conditions: in vivo, 600 h
Rattus norvegicus [17] = test: Unbound AUC in Wistar Han IGS rat at 100 mg/kg, po qd administered for 14 days; format: ADME, organism-based; conditions: in vivo, 336 h; outline: as §1
Canis familiaris [18] = test: Toxicity in telemetered beagle dog assessed as change in ECG intervals at 5 mg/kg administered via oral gavage measured over 24 hrs; format: organism-based, Canis lupus familiaris; conditions: in vivo
Canis familiaris [19] = test: Unbound AUC in beagle dog at 10 mg/kg, po qd administered for 1 month; format: ADME, organism-based, Canis lupus familiaris; conditions: in vivo; outline: as §2
Canis familiaris [20] = test: Toxicity in telemetered beagle dog assessed as foamy salivation at 20 mg/kg, iv administered as single bolus dose over 2 mins; format: organism-based, Canis lupus familiaris; conditions: in vivo
Rattus norvegicus [21] = test: Toxicity in Wistar Han IGS rat at 100 mg/kg, po qd administered for 14 days; format: organism-based; conditions: in vivo, 336 h; outline: as §6
Canis familiaris [22] = test: Toxicity in beagle dog assessed as renal tubular regeneration at 300 mg/kg, po qd administered for 14 days; format: organism-based, Canis lupus familiaris; conditions: in vivo, 336 h
Rattus norvegicus [23] = test: In vivo inhibition of DGAT2 in Wistar Han IGS rat assessed as coverage of in vitro IC50 for rat DGAT2 at 60 mg/kg, po qd administered for 1 month; format: functional; design: scale not given: the % may be the effect or the level left; outline: as §5
Canis familiaris [24] = test: Toxicity in telemetered beagle dog assessed as increase in diastolic pressure at 25 mg/kg administered via oral gavage measured during 4 hrs of post dosing; format: organism-based, Canis lupus familiaris; conditions: in vivo
[25] = Fraction unbound in rat plasma; format: ADME, cell-free
[26] = Apparent intrinsic clearance in human hepatocytes assessed per million cells; format: ADME, cell-based, Hepatocyte
[27] = target: T1, Diacylglycerol O-acyltransferase 2 (Rattus norvegicus, UniProt Q5FVP8); test: Inhibition of rat DGAT2
T1 sequence (Q5FVP8 whole entry): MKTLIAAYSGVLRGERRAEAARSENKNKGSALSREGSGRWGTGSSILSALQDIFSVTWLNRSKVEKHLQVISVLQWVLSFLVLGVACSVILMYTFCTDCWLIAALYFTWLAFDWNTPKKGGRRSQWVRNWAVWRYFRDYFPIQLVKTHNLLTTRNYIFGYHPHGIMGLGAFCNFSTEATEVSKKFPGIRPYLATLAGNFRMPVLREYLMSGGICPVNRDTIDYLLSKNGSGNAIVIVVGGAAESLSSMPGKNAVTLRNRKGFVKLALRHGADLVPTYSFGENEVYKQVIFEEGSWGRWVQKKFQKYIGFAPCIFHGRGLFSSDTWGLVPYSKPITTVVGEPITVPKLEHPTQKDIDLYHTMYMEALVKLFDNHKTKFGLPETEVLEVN

Canis familiaris [28] = test: Toxicity in telemetered beagle dog assessed as increase in diastolic pressure at 5 mg/kg administered via oral gavage measured during 4 hrs of post dosing; format: organism-based, Canis lupus familiaris; conditions: in vivo
[29] = Apparent intrinsic clearance in dog hepatocytes assessed per million cells; format: ADME, cell-based, Canis lupus familiaris, Hepatocyte
Canis familiaris [30] = test: In vivo inhibition of DGAT2 in beagle dog assessed as coverage of in vitro IC50 for dog DGAT2 at 30 mg/kg, po qd administered for 1 month; format: functional, Canis lupus familiaris; design: scale not given: the % may be the effect or the level left; outline: as §4
Canis familiaris [31] = test: Toxicity in telemetered beagle dog assessed as increase in systolic pressure at 50 mg/kg administered via oral gavage measured during 4 hrs of post dosing; format: organism-based, Canis lupus familiaris; conditions: in vivo
Canis familiaris [32] = test: Unbound Cmax in beagle dog at 3 mg/kg, po qd administered for 1 month; format: ADME, organism-based, Canis lupus familiaris; conditions: in vivo; outline: as §7
Canis familiaris [33] = test: Toxicity in beagle dog at 3 to 30 mg/kg, po qd administered for 1 month; format: organism-based, Canis lupus familiaris; conditions: in vivo
[34] = Half life in beagle dog at 1 mg/kg, iv; format: ADME, organism-based, Canis lupus familiaris; conditions: in vivo

CS(=O)(=O)O.O=C([C@@H]1CCCN(c2ccc3nc(C4(n5cc(Cl)cn5)CC4)[nH]c3n2)C1)N1CCCC1
fCmax (Rattus norvegicus [1]): 390 nM
fCmax (Rattus norvegicus [2]): 4.65 µM
fCmax (Canis familiaris [3]): 305 nM
microsomal CLint (CYP3A4): 23.7 µL/min/mg
fAUC (Rattus norvegicus [4]): 22600 ng·h/mL
microsomal CLint (UGT): < 1.9 µL/min/mg
fCmax (Canis familiaris [5]): 7.51 µM
fCmax (Rattus norvegicus [6]): 2020 nM
Activity (Canis familiaris [7]): 97%
Activity (Rattus norvegicus [8]): >99%
Activity (Rattus norvegicus [9]): Toxic
fCmax (Canis familiaris [10]): 4.06 µM
fCmax (Canis familiaris [11]): 2030 nM
Activity (Canis familiaris [12]): Non-Toxic
Activity (Rattus norvegicus [13]): 98%
fAUC (Canis familiaris [14]): 57500 ng·h/mL
fCmax (Canis familiaris [15]): 1010 nM
Activity (Canis familiaris [16]): Toxic
fAUC (Rattus norvegicus [17]): 25600 ng·h/mL
Activity (Canis familiaris [18]): Non-Toxic
fAUC (Canis familiaris [19]): 5280 ng·h/mL
Activity (Canis familiaris [20]): Non-Toxic
Activity (Rattus norvegicus [21]): Non-Toxic
Activity (Canis familiaris [22]): Toxic
Activity (Rattus norvegicus [23]): 98%

C[C@@H](c1nc2ccc(N3CCC[C@@H](C(=O)N4CCCC4)C3)nc2[nH]1)n1cc(Cl)cn1
Activity (Canis familiaris [24]): 5 mmHg
fraction unbound [25]: 0.14
CLH(app) [26]: 16.1 µL/min
IC50 [27]: 155 nM
microsomal CLint (CYP3A4): 27.5 µL/min/mg
microsomal CLint (UGT): 10.8 µL/min/mg
Activity (Canis familiaris [28]): 4 to 6 mmHg
CLH(app) [29]: 8.4 µL/min
Activity (Canis familiaris [30]): 96%
Activity (Canis familiaris [7]): 86%
Activity (Canis familiaris [31]): 5 mmHg
fCmax (Canis familiaris [10]): 2.14 µM
fCmax (Canis familiaris [11]): 1270 nM
fCmax (Canis familiaris [32]): 454 nM
fAUC (Canis familiaris [19]): 2680 ng·h/mL
Activity (Canis familiaris [33]): Non-Toxic
half-life [34]: 3.2 h

From ChEMBL document CHEMBL4261487, “Small structural changes of the imidazopyridine diacylglycerol acyltransferase 2 (DGAT2) inhibitors produce an improved safety profile” (Medchemcomm, 2017)
